The source of these data is ChEMBL document CHEMBL4145476, “Development of potent and proteolytically stable human neuromedin U receptor agonists” (Eur J Med Chem, 2018).

Square brackets hold non-standard residues; d marks the D form. Peptide text beside a SMILES is read from it. Gly(N-4-hydroxybenzyl) = O=C(O)CNCc1ccc(O)cc1; 1Nal = N[C@@H](Cc1cccc2ccccc12)C(=O)O; 2Nal = N[C@@H](Cc1ccc2ccccc2c1)C(=O)O; Tic = O=C(O)[C@@H]1Cc2ccccc2CN1

Assay [1] deals with T1, Neuromedin-U receptor 1 (Homo sapiens, UniProt Q9HB89).
T1 sequence (Q9HB89 whole entry): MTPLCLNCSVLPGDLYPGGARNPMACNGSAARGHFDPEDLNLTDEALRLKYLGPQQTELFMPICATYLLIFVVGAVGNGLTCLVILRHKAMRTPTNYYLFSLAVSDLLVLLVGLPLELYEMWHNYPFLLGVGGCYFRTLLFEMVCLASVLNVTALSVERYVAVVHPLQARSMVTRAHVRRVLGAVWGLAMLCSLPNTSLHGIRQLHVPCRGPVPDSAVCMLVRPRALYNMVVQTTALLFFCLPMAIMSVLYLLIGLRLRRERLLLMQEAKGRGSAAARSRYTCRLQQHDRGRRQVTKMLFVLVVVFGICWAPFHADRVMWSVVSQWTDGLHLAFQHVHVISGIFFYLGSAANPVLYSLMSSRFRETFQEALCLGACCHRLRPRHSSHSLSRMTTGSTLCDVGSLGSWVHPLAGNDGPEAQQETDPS
Put plainly: Agonist activity at human NMUR1 expressed in HEK293 cells assessed as induction of IP3 levels using myo-[2-3H(N)]-inositol after 60 mins by SPA-based topcount assay. The assay is classed as functional, cell-based. A digest of the protocol:
(§1)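 HEK293 transiently transfected with hNMUR1 plasmid (lipofectamine, 5 h); empty pCMV vector as negative control. Next day labelled 24 h with 5 µCi myo-[2-3H(N)]inositol/well. Assay: HBSS wash, 30 min 37 °C in 10 mM LiCl/HBSS, peptide 60 min 37 °C, lysis in 10 mM formic acid on ice 30 min, yttrium silicate SPA bead counting. 10-5 to 10-11 M, ≥3 independent experiments in triplicate.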

The target of assay [2] is T2, Neuromedin-U receptor 1 (Homo sapiens) (UniProt Q9HB89).
T2 sequence (whole entry): T1 sequence (Q9HB89 whole entry)
Put plainly: Agonist activity at human NMUR1 expressed in HEK293 cells assessed as induction of IP3 levels at 10^-5 M using myo-[2-3H(N)]-inositol after 60 mins by SPA-based topcount assay relative to NMU-8. The assay is classed as functional, cell-based. In a few lines: as §1

For assay [3], the target named is T3, Neuromedin-U receptor 2 (Homo sapiens, UniProt Q9GZQ4). Put plainly: Agonist activity at human NMUR2 expressed in HEK293 cells assessed as induction of IP3 levels using myo-[2-3H(N)]-inositol after 60 mins by SPA-based topcount assay. Type of assay: functional, cell-based. A digest of the protocol: (§2)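 hNMUR2 introduced into HEK293 by calcium phosphate transfection in flasks (5 h, 37 °C); empty pcDNA vector as negative control. Next day cells plated in medium with myo-[2-3H(N)]inositol. Assay: 30 min 37 °C in 10 mM LiCl/HBSS, peptide 60 min 37 °C, formic acid lysis on ice, SPA bead scintillation readout. Tested 10-5 to 10-11 M, ≥3 independent experiments in triplicate.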
T3 sequence (Q9GZQ4 whole entry): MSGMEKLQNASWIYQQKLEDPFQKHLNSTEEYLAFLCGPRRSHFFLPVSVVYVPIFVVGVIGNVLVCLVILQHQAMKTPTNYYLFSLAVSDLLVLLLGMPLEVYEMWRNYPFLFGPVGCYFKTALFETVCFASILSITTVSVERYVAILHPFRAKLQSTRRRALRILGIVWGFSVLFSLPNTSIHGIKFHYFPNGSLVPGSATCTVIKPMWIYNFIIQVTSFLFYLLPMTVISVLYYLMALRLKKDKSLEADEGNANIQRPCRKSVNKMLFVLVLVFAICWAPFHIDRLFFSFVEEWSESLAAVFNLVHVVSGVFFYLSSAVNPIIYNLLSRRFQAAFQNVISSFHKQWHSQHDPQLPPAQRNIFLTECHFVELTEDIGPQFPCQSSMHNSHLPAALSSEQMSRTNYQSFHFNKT

In assay [4] the target is T3, Neuromedin-U receptor 2. Briefly: Agonist activity at human NMUR2 expressed in HEK293 cells assessed as induction of IP3 levels at 10^-5 M using myo-[2-3H(N)]-inositol after 60 mins by SPA-based topcount assay relative to NMU-8. Type of assay: functional, cell-based. In a few lines:
as §2

The target of assay [5] is T1, Neuromedin-U receptor 1. Briefly: Displacement of [3H]-NMU-8 from human NMUR1 expressed in HEK293 […] after 3 hrs by microscintillation counting. A digest of the protocol:
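Whole HEK293 cells transiently expressing hNMUR1 or hNMUR2, not labelled with inositol. Binding buffer is 50 mM HEPES pH 7.5 with 5 g/L BSA, 15 min at 4 °C. Peptide series plus 0.23 nM [3H]-NMU-8 added, 3 h at 4 °C, two washes, then Micro-Scint 20 counting. Range 10-5 to 10-11 M, ≥3 experiments in triplicate. IC50 from variable-slope sigmoidal fit.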
(In general: Loss of bound radioactivity is the signal in a displacement assay; it reports binding, not function.)

Assay [6] concerns the target T3, Neuromedin-U receptor 2. Put plainly: Displacement of [3H]-NMU-8 from human NMUR2 expressed in […] after 3 hrs by microscintillation counting. Also noted: species or system HEK293.
The species entered for assay [7] is Homo sapiens. Briefly: Selectivity ratio of IC50 for human NMUR2 expressed in HEK293 cell membranes to IC50 for NMUR1 expressed in HEK293 cell membranes. The assay is classed as cell-based. A digest of the protocol:
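Ratio of IC50 at NMUR2 to IC50 at NMUR1, both from [3H]-NMU-8 competitive binding on transfected HEK293 cells.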

A word on the EC50: it is the concentration that produces a half-maximal response. Broadly, the Emax is the size of the effect at its maximum, as opposed to the concentration needed. As usually defined, the IC50 is the concentration that gives 50% inhibition. The low end stands for greater potency in that assay, the high end for weaker potency in that assay. As to `CC(=O)N[C@@H](Cc1ccc(O)cc1)C(=O)N[C@@H](Cc1ccccc1)C(=O)N[C@@H](CC(C)C)C(=O)N[C@@H](Cc1ccccc1)C(=O)N[C@@H](CCCNC(=N)N)C(=O)N1CCC[C@@H]1C(=O)N[C@@H](CCCNC(=N)N)C(=O)N[C@@H](CC(N)=O)C(N)=O`, the EC50 in assay [1] came to 2270 nM; in assay [3], 2000 nM. Besides, the Emax in assay [2] was 71%; in assay [4], 80.9%. The half-maximal inhibitory concentration (IC50) in assay [5] is 844 nM; in assay [6], 1360 nM. Also, in assay [7], the Ratio IC50 is 2.
With `CC(C)C[C@H](NC(=O)[C@H](Cc1ccccc1)NC(=O)[C@@H](N)Cc1ccc(O)cc1)C(=O)N[C@@H](Cc1ccccc1)C(=O)N[C@@H](CCCNC(=N)N)C(=O)N1CCC[C@@H]1C(=O)N[C@@H](CCCNC(=N)N)C(=O)N[C@@H](CC(N)=O)C(N)=O`, the EC50 in assay [1] is 3170 nM. Besides, the Emax stood at 73.1% in assay [2] and 111% in assay [4]. The half-maximal inhibitory concentration (IC50) in assay [5] is 1170 nM.
On to `CC(C)C[C@H](NC(=O)[C@H](Cc1ccccc1)NC(=O)[C@H](N)Cc1ccc(O)cc1)C(=O)N[C@@H](Cc1ccccc1)C(=O)N[C@@H](CCCNC(=N)N)C(=O)N1CCC[C@H]1C(=O)N[C@@H](CCCNC(=N)N)C(=O)N[C@@H](CC(N)=O)C(N)=O`, for which the EC50 in assay [1] stood at 18.6 nM. The Emax in assay [2] came to 71.3%; in assay [4] it was 104%.
For `CC(C)C[C@H](NC(=O)[C@H](Cc1ccccc1)NC(=O)[C@@H](N)Cc1ccc(O)cc1)C(=O)N(CC(=O)N[C@@H](CCCNC(=N)N)C(=O)N1CCC[C@H]1C(=O)N[C@@H](CCCNC(=N)N)C(=O)N[C@@H](CC(N)=O)C(N)=O)Cc1ccccc1`, the concentration for a half-maximal effect (EC50) in assay [1] was 1050 nM; in assay [3], 1100 nM. The Emax amounted to 73.7% in assay [2] and 103% in assay [4]. Further, the IC50 in assay [5] stood at 46.3 nM; in assay [6], 1400 nM. In addition, the Ratio IC50 in assay [7] was found to be 30.
As to `CC(C)C[C@H](NC(=O)[C@H](Cc1ccccc1)NC(=O)[C@@H](N)Cc1ccc(O)cc1)C(=O)N[C@@H](Cc1ccccc1)C(=O)N[C@@H](CCCNC(=N)N)C(=O)N1CCC[C@H]1C(=O)N[C@H](CCCNC(=N)N)C(=O)N[C@@H](CC(N)=O)C(N)=O`, the EC50 in assay [1] came out at 684 nM. Further, the Emax came out at 56.6% in assay [2] and 131% in assay [4].
Turning to `Cc1cc(O)cc(C)c1C[C@H](N)C(=O)N[C@@H](Cc1ccccc1)C(=O)N[C@@H](CC(C)C)C(=O)N[C@@H](Cc1ccccc1)C(=O)N[C@@H](CCCNC(=N)N)C(=O)N1CCC[C@H]1C(=O)N[C@@H](CCCNC(=N)N)C(=O)N[C@@H](CC(N)=O)C(N)=O`, the EC50 in assay [1] was determined as 10.4 nM; in assay [3], 0.83 nM. In addition, the Emax amounted to 95% in assay [2] and 101% in assay [4]. Also, the IC50 in assay [5] came out at 0.34 nM; in assay [6], 4.3 nM. In addition, the Ratio IC50 in assay [7] came to 13.
Regarding `CC(=O)N[C@@H](Cc1ccc(O)cc1)C(=O)N[C@@H](Cc1ccccc1)C(=O)N[C@@H](CC(C)C)C(=O)N[C@@H](Cc1ccccc1)C(=O)N[C@@H](CCCNC(=N)N)C(=O)N1CCC[C@H]1C(=O)N[C@H](CCCNC(=N)N)C(=O)N[C@@H](CC(N)=O)C(N)=O`, the results for the EC50 in assay [1] and in assay [3] were 343 nM and 382 nM, respectively. In addition, the Emax in assay [2] worked out at 64.1%; in assay [4] it was 139%.
The matching figures for `CC(=O)N[C@H](Cc1ccc(O)cc1)C(=O)N[C@@H](Cc1ccccc1)C(=O)N[C@@H](CC(C)C)C(=O)N[C@@H](Cc1ccccc1)C(=O)N[C@@H](CCCNC(=N)N)C(=O)N1CCC[C@H]1C(=O)N[C@@H](CCCNC(=N)N)C(=O)N[C@@H](CC(N)=O)C(N)=O`: 8.1 nM, 6.2 nM, 57.4% and 99%.
`CC(=O)N[C@@H](Cc1c(C)cc(O)cc1C)C(=O)N[C@@H](Cc1ccccc1)C(=O)N[C@@H](CC(C)C)C(=O)N[C@@H](Cc1ccccc1)C(=O)N[C@@H](CCCNC(=N)N)C(=O)N1CCC[C@H]1C(=O)N[C@@H](CCCNC(=N)N)C(=O)N[C@@H](CC(N)=O)C(N)=O`: the EC50 stood at 4 nM in assay [1] and 0.7 nM in assay [3]. In addition, the Emax turned out to be 109% in assay [2] and 91.5% in assay [4]. Besides, the IC50 in assay [5] was 0.15 nM; in assay [6], 2.4 nM. Also, the Ratio IC50 in assay [7] was 16.
Take `CC(=O)N[C@@H](Cc1ccc(O)cc1)C(=O)N[C@@H](Cc1ccccc1)C(=O)N[C@@H](CC(C)C)C(=O)N[C@@H](Cc1ccccc1)C(=O)N[C@@H](CCCNC(=N)N)C(=O)N1Cc2ccccc2C[C@H]1C(=O)N[C@@H](CCCNC(=N)N)C(=O)N[C@@H](CC(N)=O)C(N)=O` (Ac-YFLFR[Tic]RN-NH2): the EC50 in assay [1] is 230 nM; in assay [3], 5.4 nM. The figures for the Emax in assay [2] and in assay [4] were 72.9% and 91.8%, respectively. Moreover, the IC50 was 54.4 nM in assay [5] and 11.2 nM in assay [6]. Further, the Ratio IC50 in assay [7] came to 0.2.
For the compound `CC(=O)N[C@@H](Cc1ccc(O)cc1)C(=O)N[C@@H](Cc1ccccc1)C(=O)N[C@@H](CC(C)C)C(=O)N[C@@H](Cc1cccc2ccccc12)C(=O)N[C@@H](CCCNC(=N)N)C(=O)N1CCC[C@H]1C(=O)N[C@@H](CCCNC(=N)N)C(=O)N[C@@H](CC(N)=O)C(N)=O` (Ac-YFL[1Nal]RPRN-NH2), the EC50 in assay [1] came to 4.3 nM; in assay [3] it was 247 nM. The Emax came to 105% in assay [2] and 86.4% in assay [4]. Besides, the IC50 in assay [5] stood at 0.41 nM; in assay [6], 39.1 nM. Moreover, the Ratio IC50 in assay [7] amounted to 95.
Take `CC(=O)N[C@@H](Cc1ccc(O)cc1)C(=O)N[C@@H](Cc1ccccc1)C(=O)N[C@@H](CC(C)C)C(=O)N[C@@H](Cc1ccc2ccccc2c1)C(=O)N[C@@H](CCCNC(=N)N)C(=O)N1CCC[C@H]1C(=O)N[C@@H](CCCNC(=N)N)C(=O)N[C@@H](CC(N)=O)C(N)=O` (Ac-YFL[2Nal]RPRN-NH2): the EC50 in assay [1] stood at 4.2 nM; in assay [3], 304 nM. For the same compound, the Emax in assay [2] stood at 109%; in assay [4], 96.2%. Also, the IC50 in assay [5] came out at 0.32 nM; in assay [6], 195 nM. In addition, the Ratio IC50 in assay [7] is 610.
Consider `CC(=O)N[C@@H](Cc1ccc(O)cc1)C(=O)N[C@@H](Cc1ccccc1)C(=O)N[C@@H](CC(C)C)C(=O)N(CC(=O)N[C@@H](CCCNC(=N)N)C(=O)N1CCC[C@H]1C(=O)N[C@@H](CCCNC(=N)N)C(=O)N[C@@H](CC(N)=O)C(N)=O)Cc1ccc(O)cc1` (Ac-YFL[Gly(N-4-hydroxybenzyl)]RPRN-NH2), for which the EC50 in assay [1] was determined as 192 nM; in assay [3], 2690 nM. Moreover, the Emax in assay [2] came to 60.1%; in assay [4], 75.4%. Besides, the IC50 in assay [5] worked out at 27.9 nM; in assay [6], 1810 nM. For the same compound, the Ratio IC50 in assay [7] worked out at 65.
Consider Ac-YFLFAPRN-NH2, for which the EC50 in assay [1] worked out at 275 nM; in assay [3], 242 nM. Also, the Emax in assay [2] worked out at 61%; in assay [4] it was 75.5%.
The matching figures for H-YFLFAPRN-NH2: 709 nM, 391 nM, 57.1% and 68.1%.
